Measurements: ChEMBL document CHEMBL5108018, “Discovery of MDM2-p53 and MDM4-p53 protein-protein interactions small molecule dual inhibitors” (Eur J Med Chem, 2022)
Values belong to the molecule of their own block, whether it stands above or below them. The source made the active and inactive calls. The calls are words filed in the database; no cut-off is given here.

Tests used:
HCT-116 = test: Antiproliferative activity against human HCT-116 cells harboring wild type p53 overexpressing MDM2 assessed as inhibition of cell growth incubated for 48 hrs by MTS assay; format: functional, cell-based; conditions: HCT-116, 48 h
How it was run: (§1)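 MTS viability: cells seeded 1×10^4/well (HCT116), 3×10^3/well (SJSA-1, LNCaP), 5×10^3/well (MCF-7), treated ~24 h after plating with DMSO-stock compounds serially diluted in medium (final DMSO ≤0.1%). Ten or more concentrations over 1–100 µM, duplicates, ≥3 independent runs. Exposure 48 h (HCT116), 72 h (MCF-7), 96 h (SJSA-1, LNCaP). MTS 0.5 mg/mL added for 15–30 min, A490. IC50 from four-parameter variable-slope fit.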

SJSA-1 [1] = test: Antiproliferative activity against human SJSA-1 cells harboring wild type p53 overexpressing MDM2/4 assessed as inhibition of cell growth incubated for 96 hrs by MTS assay; format: functional, cell-based; conditions: SJSA-1, 96 h; how it was run: as §1
LNCaP = test: Antiproliferative activity against human LNCaP cells harboring wild type p53 overexpressing MDM2/4 assessed as inhibition of cell growth incubated for 96 hrs by MTS assay; format: functional, cell-based; how it was run: as §1
MCF7 = test: Antiproliferative activity against human MCF7 cells harboring wild type p53 overexpressing MDM2/4 assessed as inhibition of cell growth incubated for 72 hrs by MTS assay; format: functional, cell-based; conditions: MCF7, 72 h; how it was run: as §1
HEK-293T = test: Cytotoxicity against HEK293T cells assessed as reduction in cell viability at 15 uM incubated for 96 hrs by MTS assay; format: toxicity, cell-based; conditions: human
How it was run: (§2)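 Single-concentration MTS viability with DMSO vehicle control (final ≤0.1%) run in parallel. HEK293T: 3×10^3 cells/well, 15 µM for 96 h. HCT116 p53(-/-): 20 µM for 48 h. Compound added ~24 h after plating; MTS 0.5 mg/mL in fresh medium for 15–30 min, A490. Mean ± SD of three independent experiments, one-way ANOVA with Bonferroni test.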

[2] = Antiproliferative activity against human HCT116-p53-null cells assessed as reduction in cell viability at 20 uM incubated for 48 hrs by MTS assay; format: functional; how it was run: as §2
SJSA-1 [3] = test: Induction of apoptosis in human SJSA-1 cells assessed as viable cells at 10 uM incubated for 96 hrs by Annexin V-FITC/7-AAD staining based flow cytometric analysis (reference value: 94.3%); format: functional; conditions: read-out: Activity
SJSA-1 [4] = test: Induction of apoptosis in human SJSA-1 cells assessed as early apoptotic cells at 10 uM incubated for 96 hrs by Annexin V-FITC/7-AAD staining based flow cytometric analysis (reference value: 1.9%); format: functional
SJSA-1 [5] = test: Induction of apoptosis in human SJSA-1 cells assessed as late apoptotic cells at 10 uM incubated for 96 hrs by Annexin V-FITC/7-AAD staining based flow cytometric analysis (reference value: 3.7%); format: functional
SJSA-1 [6] = test: Induction of apoptosis in human SJSA-1 cells assessed as viable cells at 15 uM incubated for 96 hrs by Annexin V-FITC/7-AAD staining based flow cytometric analysis (reference value: 94.3%); format: functional; conditions: read-out: Activity
SJSA-1 [7] = test: Induction of apoptosis in human SJSA-1 cells assessed as early apoptotic cells at 15 uM incubated for 96 hrs by Annexin V-FITC/7-AAD staining based flow cytometric analysis (reference value: 1.9%); format: functional
SJSA-1 [8] = test: Induction of apoptosis in human SJSA-1 cells assessed as late apoptotic cells at 15 uM incubated for 96 hrs by Annexin V-FITC/7-AAD staining based flow cytometric analysis (reference value: 3.7%); format: functional
SJSA-1 [9] = test: Induction of cell death in human SJSA-1 cells assessed as reduction in cell growth at IC50 incubated for 96 hrs by bright field microscopic analysis; format: functional, cell-based
How it was run: (§3)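 Brightfield microscopy of SJSA-1 cell morphology after 96 h with DMSO vehicle or compound.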

SJSA-1 [10] = test: Induction of cell death in human SJSA-1 cells assessed as loss of cell volume at 1.5 times IC50 incubated for 96 hrs by bright field microscopic analysis; format: functional, cell-based; how it was run: as §3
SJSA-1 [11] = test: Induction of cell cycle arrest in human SJSA-1 cells assessed as accumulation of cells at G0/G1 phase at 10 uM incubated for 96 hrs by RNaseA/PI staining based flow cytometry analysis (reference value: 50.93 %); format: functional
SJSA-1 [12] = test: Induction of cell cycle arrest in human SJSA-1 cells assessed as accumulation of cells at S phase at 10 uM incubated for 96 hrs by RNaseA/PI staining based flow cytometry analysis (reference value: 30.25 %); format: functional
SJSA-1 [13] = test: Induction of cell cycle arrest in human SJSA-1 cells assessed as accumulation of cells at G2/M phase at 10 uM incubated for 96 hrs by RNaseA/PI staining based flow cytometry analysis (reference value: 18.82 %); format: functional
SJSA-1 [14] = test: Induction of cell cycle arrest in human SJSA-1 cells assessed as accumulation of cells at G0/G1 phase at 15 uM incubated for 96 hrs by RNaseA/PI staining based flow cytometry analysis (reference value: 50.93 %); format: functional
SJSA-1 [15] = test: Induction of cell cycle arrest in human SJSA-1 cells assessed as accumulation of cells at S phase at 15 uM incubated for 96 hrs by RNaseA/PI staining based flow cytometry analysis (reference value: 30.25 %); format: functional
SJSA-1 [16] = test: Induction of cell cycle arrest in human SJSA-1 cells assessed as accumulation of cells at G2/M phase at 15 uM incubated for 96 hrs by RNaseA/PI staining based flow cytometry analysis (reference value: 18.82 %); format: functional
[17] = target: Tumour suppressor p53/oncoprotein Mdm2 (Homo sapiens, UniProt P04637+Q00987); test: Inhibition of MDM2/p53 interaction in human U-87 MG cells preincubated for 10 mins under shaking condition and measured after 1.5 hrs by immuno-enzymatic assay; format: cell-based
[18] = target: Tumour suppressor protein p53/Mdm4 (Homo sapiens, UniProt O15151+P04637); test: Inhibition of MDM4/p53 interaction in human SH-SY5Y cells preincubated for 10 mins under shaking condition and measured after 1.5 hrs by immuno-enzymatic assay; format: cell-based
Sequence of Tumour suppressor protein p53/Mdm4 (P04637 whole entry): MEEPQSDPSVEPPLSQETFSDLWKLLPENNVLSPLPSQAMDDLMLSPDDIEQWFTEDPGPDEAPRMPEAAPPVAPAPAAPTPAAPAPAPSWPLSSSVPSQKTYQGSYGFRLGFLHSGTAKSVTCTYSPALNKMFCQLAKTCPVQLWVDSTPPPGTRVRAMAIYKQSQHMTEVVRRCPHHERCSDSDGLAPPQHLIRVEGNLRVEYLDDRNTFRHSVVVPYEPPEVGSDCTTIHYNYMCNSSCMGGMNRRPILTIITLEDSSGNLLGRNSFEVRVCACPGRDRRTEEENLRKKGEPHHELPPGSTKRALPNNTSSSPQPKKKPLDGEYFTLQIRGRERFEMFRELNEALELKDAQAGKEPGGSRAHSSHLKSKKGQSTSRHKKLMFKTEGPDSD
Sequence of Tumour suppressor protein p53/Mdm4 (O15151 whole entry): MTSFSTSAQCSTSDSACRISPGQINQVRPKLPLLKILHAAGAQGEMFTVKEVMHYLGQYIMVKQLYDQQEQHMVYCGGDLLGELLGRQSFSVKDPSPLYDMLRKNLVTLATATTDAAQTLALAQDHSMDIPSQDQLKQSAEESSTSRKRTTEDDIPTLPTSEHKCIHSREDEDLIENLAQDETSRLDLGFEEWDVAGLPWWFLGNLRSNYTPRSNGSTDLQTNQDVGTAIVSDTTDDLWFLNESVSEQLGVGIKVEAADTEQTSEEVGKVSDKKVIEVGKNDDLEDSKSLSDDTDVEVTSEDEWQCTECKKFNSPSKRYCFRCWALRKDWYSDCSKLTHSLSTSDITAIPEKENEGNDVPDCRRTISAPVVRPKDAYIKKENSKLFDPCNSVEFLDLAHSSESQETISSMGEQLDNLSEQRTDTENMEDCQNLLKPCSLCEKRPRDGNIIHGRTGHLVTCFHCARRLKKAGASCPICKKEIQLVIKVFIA

Sequence of Tumour suppressor p53/oncoprotein Mdm2 (P04637 whole entry): as the sequence (P04637 whole entry) above
Sequence of Tumour suppressor p53/oncoprotein Mdm2 (Q00987 whole entry): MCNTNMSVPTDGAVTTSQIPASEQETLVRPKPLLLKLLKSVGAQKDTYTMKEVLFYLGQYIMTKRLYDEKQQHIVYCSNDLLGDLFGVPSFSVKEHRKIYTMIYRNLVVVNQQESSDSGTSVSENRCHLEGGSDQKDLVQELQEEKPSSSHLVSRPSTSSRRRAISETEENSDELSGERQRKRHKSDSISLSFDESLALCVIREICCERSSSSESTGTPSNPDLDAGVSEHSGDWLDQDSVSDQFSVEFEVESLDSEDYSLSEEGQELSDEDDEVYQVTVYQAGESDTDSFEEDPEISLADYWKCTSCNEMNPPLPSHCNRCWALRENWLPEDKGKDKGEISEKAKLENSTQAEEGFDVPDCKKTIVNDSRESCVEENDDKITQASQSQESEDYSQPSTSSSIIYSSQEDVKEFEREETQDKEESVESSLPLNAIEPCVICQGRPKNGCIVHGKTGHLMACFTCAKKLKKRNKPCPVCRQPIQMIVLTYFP

Compound: O=C(Nc1cccc(-n2cccn2)c1)C1=NN(c2ccc(Cl)cc2)C2(C(=O)Nc3cc(Cl)ccc32)C1c1cccc(O)c1 (stereo not drawn)
IC50 (HCT-116): 20.9 µM
IC50 (SJSA-1 [1]): 17.4 µM
IC50 (LNCaP): 11.5 µM
IC50 (MCF7): 12.4 µM

Compound: CCOC(=O)C1=NN(C(C)(C)C)C2(C(=O)Nc3cc(Cl)ccc32)C1c1ccc(Cl)cc1 (stereo not drawn)
IC50 (HCT-116): 30.2 µM

Compound: O=C(Nc1cccc(-n2ccc(-c3ccccc3)n2)c1)C1=NN(c2ccc(Cl)cc2)C2(C(=O)Nc3cc(Cl)ccc32)C1c1cccc(O)c1 (stereo not drawn)
IC50 (HCT-116): 18.8 µM
IC50 (SJSA-1 [1]): 10.7 µM
IC50 (LNCaP): 11.4 µM
IC50 (MCF7): 9.7 µM
Activity (HEK-293T): Non-Toxic
Activity [2]: 52%
viability at 10 µM (SJSA-1 [3]): 90.5%
Activity (SJSA-1 [4]): 4.1%
Activity (SJSA-1 [5]): 5.2%
viability at 15 µM (SJSA-1 [6]): 65.3%
Activity (SJSA-1 [7]): 14.4%
Activity (SJSA-1 [8]): 19.1%
Activity (SJSA-1 [9]): Active
Activity (SJSA-1 [10]): Active
Activity (SJSA-1 [11]): 74.89%
Activity (SJSA-1 [12]): 16.17%
Activity (SJSA-1 [13]): 8.94%
Activity (SJSA-1 [14]): 91.82%
Activity (SJSA-1 [15]): 4.27%
Activity (SJSA-1 [16]): 3.91%

Compound: O=C1Nc2ccc(Br)cc2C12C(c1ccccc1)C(c1ccccc1)=NN2c1ccccc1 (stereo not drawn)
IC50 [17]: 0.144 µM
IC50 [18]: 0.295 µM

Compound: O=C(Nc1ccc(O)cc1)C1=NN(c2ccc(Cl)cc2)C2(C(=O)Nc3cc(Cl)ccc32)C1c1cccc(O)c1 (stereo not drawn)
IC50 (HCT-116): 27.2 µM
IC50 (MCF7): 14.3 µM

Compound: CCOC(=O)C1=NN(c2ccc(Cl)cc2)C2(C(=O)Nc3cc(Cl)ccc32)C1c1cccc(O)c1 (stereo not drawn)
IC50 (HCT-116): 33.7 µM

The remaining lines, values ahead:

IC50 (HCT-116): 34.2 µM
Compound: CC(C)(C)N1N=C(C(=O)Nc2ccc(O)cc2)C(c2cccc(Cl)c2F)C12C(=O)Nc1cc(Cl)ccc12 (stereo not drawn)

IC50 (HCT-116): > 50 µM
Compound: CC(C)(C)N1N=C(C(=O)NCCO)C(c2cccc(Cl)c2F)C12C(=O)Nc1cc(Cl)ccc12 (stereo not drawn)

IC50 (HCT-116): > 100 µM
Compound: O=C(O)C1=NN(C2CCCCC2)C2(C(=O)Nc3cc(Cl)ccc32)C1c1cccc(Cl)c1F (stereo not drawn)

IC50 (HCT-116): 25.5 µM
Compound: CCOC(=O)C1=NN(C2CCCCC2)C2(C(=O)Nc3cc(Cl)ccc32)C1c1cccc(Cl)c1 (stereo not drawn)

IC50 (HCT-116): 23.6 µM
IC50 (SJSA-1 [1]): 12.6 µM
Compound: CCOC(=O)C1=NN(C2CCCCC2)C2(C(=O)Nc3cc(Cl)ccc32)C1c1cccc(Cl)c1F (stereo not drawn)

IC50 (HCT-116): > 50 µM
Compound: O=C(NCCO)C1=NN(c2ccc(Cl)cc2)C2(C(=O)Nc3cc(Cl)ccc32)C1c1cccc(O)c1 (stereo not drawn)

IC50 (HCT-116): 29.9 µM
Compound: CCOC(=O)C1=NN(c2ccccc2)C2(C(=O)Nc3cc(Cl)ccc32)C1c1cccc(F)c1 (stereo not drawn)
